{"source": "ChEMBL document CHEMBL4229344", "about": "(Eur J Med Chem, 2018)", "key": {"[1]": {"target": "Activin receptor type-2B (Homo sapiens) (UniProt Q13705)", "experiment": "Binding affinity to wild-type human ACVR2B (H169 to D504 residues) expressed in bacterial expression system assessed as residual binding level at 1 uM by Kinomescan method relative to control", "in_short": "(§1)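 KINOMEscan competition binding against 468 purified kinases/mutants, test compound at 1 µM; residual binding relative to control.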"}, "[2]": {"target": "Aurora kinase B (Homo sapiens) (UniProt Q96GD4)", "sequence (Q96GD4 whole entry, the tested form may be a part)": "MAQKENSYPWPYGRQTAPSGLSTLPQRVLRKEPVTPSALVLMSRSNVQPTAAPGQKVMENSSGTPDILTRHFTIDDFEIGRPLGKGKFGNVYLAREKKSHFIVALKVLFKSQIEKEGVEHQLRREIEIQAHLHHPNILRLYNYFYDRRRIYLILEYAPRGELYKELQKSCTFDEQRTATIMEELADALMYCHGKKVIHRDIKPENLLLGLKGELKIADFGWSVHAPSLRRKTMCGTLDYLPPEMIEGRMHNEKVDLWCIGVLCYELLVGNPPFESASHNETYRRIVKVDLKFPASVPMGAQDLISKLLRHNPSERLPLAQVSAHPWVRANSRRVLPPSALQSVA", "experiment": "Binding affinity to wild-type human partial length AURKB (D25 to A303 residues) expressed in mammalian expression system assessed as residual binding level at 1 uM by Kinomescan method relative to control", "in_short": "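Single-concentration KINOMEscan (DiscoverX) binding screen at 1 μM against a panel of 468 purified kinases and mutants. The read-out is binding relative to control.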"}, "[3]": {"target": "Calcium/calmodulin-dependent protein kinase type 1 (Homo sapiens) (UniProt Q14012)", "sequence (Q14012 whole entry, looked up, the tested form may be a part)": "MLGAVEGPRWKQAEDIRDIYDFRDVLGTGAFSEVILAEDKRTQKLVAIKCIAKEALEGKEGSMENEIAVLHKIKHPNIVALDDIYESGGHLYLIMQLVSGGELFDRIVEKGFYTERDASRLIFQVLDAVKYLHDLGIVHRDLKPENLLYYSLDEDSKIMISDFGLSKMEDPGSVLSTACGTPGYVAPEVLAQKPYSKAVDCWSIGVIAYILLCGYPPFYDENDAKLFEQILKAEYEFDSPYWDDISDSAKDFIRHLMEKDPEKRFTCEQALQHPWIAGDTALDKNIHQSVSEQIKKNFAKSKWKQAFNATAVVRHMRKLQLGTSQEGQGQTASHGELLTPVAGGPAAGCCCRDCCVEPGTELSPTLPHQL", "experiment": "Binding affinity to wild-type human full length CAMK1 (M1 to L370 residues) expressed in bacterial expression system assessed as residual binding level at 1 uM by Kinomescan method relative to control", "in_short": "(§2)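 Single-concentration (1 μM) competition-binding screen run by KINOMEscan against a panel of 468 purified kinases and mutants. The read-out is the relative binding activity of the test compound to each kinase.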"}, "[4]": {"target": "Tyrosine-protein kinase CSK (Homo sapiens) (UniProt P41240)", "experiment": "Binding affinity to wild-type human full length CSK (M1 to L450 residues) expressed in bacterial expression system assessed as residual binding level at 1 uM by Kinomescan method relative to control", "in_short": "as §1"}, "[5]": {"target": "Serine/threonine-protein kinase MRCK gamma (Homo sapiens) (UniProt Q6DT37)", "experiment": "Binding affinity to wild-type human partial length DMPK2 (S46 to S408 residues) expressed in bacterial expression system assessed as residual binding level at 1 uM by Kinomescan method relative to control"}, "[6]": {"test_system": "Epidermal growth factor receptor (Homo sapiens), P00533 [G719C]", "experiment": "Binding affinity to human partial length EGFR G719C mutant (R669 to V1011 residues) expressed in bacterial expression system assessed as residual binding level at 1 uM by Kinomescan method relative to control", "in_short": "(§3)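 Kinome-wide single-concentration binding screen (KINOMEscan) at 1 μM against a panel of 468 purified kinases and mutants. Read-out is relative binding of each kinase compared with control. Selectivity across the panel was summarised as an S(10) score.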"}, "[7]": {"test_system": "Epidermal growth factor receptor (Homo sapiens), P00533 [G719S]", "experiment": "Binding affinity to human partial length EGFR G719S mutant (R669 to V1011 residues) expressed in bacterial expression system assessed as residual binding level at 1 uM by Kinomescan method relative to control", "in_short": "as §3"}, "[8]": {"target": "Epidermal growth factor receptor (Homo sapiens) (UniProt P00533)", "experiment": "Binding affinity to human partial length EGFR L747-T751del/Sins mutant expressed in bacterial expression system assessed as residual binding level at 1 uM by Kinomescan method relative to control", "in_short": "as §3"}, "[9]": {"target": "Receptor tyrosine-protein kinase erbB-4 (Homo sapiens) (UniProt Q15303)", "experiment": "Binding affinity to wild-type human partial length ERBB4 (L690 to K994 residues) expressed in bacterial expression system assessed as residual binding level at 1 uM by Kinomescan method relative to control"}, "[10]": {"test_system": "Receptor-type tyrosine-protein kinase FLT3 (Homo sapiens), P36888 [D835V]", "experiment": "Binding affinity to human partial length FLT3 D835V mutant (V592 to Y969 residues) expressed in bacterial expression system assessed as residual binding level at 1 uM by Kinomescan method relative to control", "in_short": "as §3"}, "[11]": {"test_system": "Receptor-type tyrosine-protein kinase FLT3 (Homo sapiens), P36888 [UNDEFINED MUTATION]", "experiment": "Binding affinity to human partial length FLT3 ITD/F691L double mutant expressed in bacterial expression system assessed as residual binding level at 1 uM by Kinomescan method relative to control", "in_short": "as §3"}, "[12]": {"test_system": "Mast/stem cell growth factor receptor Kit (Homo sapiens), P10721 [V559D,T670I]", "experiment": "Binding affinity to human partial length KIT V559D/T670I double mutant (Y545 to D952 residues) expressed in bacterial expression system assessed as residual binding level at 1 uM by Kinomescan method relative to control", "in_short": "as §3"}, "[13]": {"target": "Serine/threonine-protein kinase STK11 (Homo sapiens) (UniProt Q15831)", "sequence (Q15831 whole entry, the tested form may be a part)": "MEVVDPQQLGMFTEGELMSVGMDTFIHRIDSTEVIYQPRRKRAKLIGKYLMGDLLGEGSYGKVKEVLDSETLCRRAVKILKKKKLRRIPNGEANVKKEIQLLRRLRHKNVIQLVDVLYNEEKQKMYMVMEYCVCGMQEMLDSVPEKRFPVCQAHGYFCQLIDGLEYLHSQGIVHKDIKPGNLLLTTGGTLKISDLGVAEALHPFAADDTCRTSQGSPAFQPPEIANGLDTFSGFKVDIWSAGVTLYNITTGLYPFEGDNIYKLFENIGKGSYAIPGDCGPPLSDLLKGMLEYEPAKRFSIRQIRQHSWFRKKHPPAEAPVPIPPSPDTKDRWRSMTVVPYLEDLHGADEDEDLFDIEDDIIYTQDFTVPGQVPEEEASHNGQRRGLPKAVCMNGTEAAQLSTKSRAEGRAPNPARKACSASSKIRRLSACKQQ", "experiment": "Binding affinity to wild-type human full length LKB1 (M1 to Q433 residues) expressed in bacterial expression system assessed as residual binding level at 1 uM by Kinomescan method relative to control", "in_short": "as §2"}, "[14]": {"target": "Mitogen-activated protein kinase kinase kinase 1 (Homo sapiens) (UniProt Q13233)", "experiment": "Binding affinity to wild-type human partial length MAP3K1 (L1202 to W1512 residues) expressed in mammalian expression system assessed as residual binding level at 1 uM by Kinomescan method relative to control"}, "[15]": {"target": "Mitogen-activated protein kinase kinase kinase 3 (Homo sapiens) (UniProt Q99759)", "experiment": "Binding affinity to wild-type human partial length MAP3K3 (E320 to Y626 residues) expressed in mammalian expression system assessed as residual binding level at 1 uM by Kinomescan method relative to control"}, "[16]": {"target": "Serine/threonine-protein kinase PLK3 (Homo sapiens) (UniProt Q9H4B4)", "sequence (Q9H4B4 whole entry, looked up, the tested form may be a part)": "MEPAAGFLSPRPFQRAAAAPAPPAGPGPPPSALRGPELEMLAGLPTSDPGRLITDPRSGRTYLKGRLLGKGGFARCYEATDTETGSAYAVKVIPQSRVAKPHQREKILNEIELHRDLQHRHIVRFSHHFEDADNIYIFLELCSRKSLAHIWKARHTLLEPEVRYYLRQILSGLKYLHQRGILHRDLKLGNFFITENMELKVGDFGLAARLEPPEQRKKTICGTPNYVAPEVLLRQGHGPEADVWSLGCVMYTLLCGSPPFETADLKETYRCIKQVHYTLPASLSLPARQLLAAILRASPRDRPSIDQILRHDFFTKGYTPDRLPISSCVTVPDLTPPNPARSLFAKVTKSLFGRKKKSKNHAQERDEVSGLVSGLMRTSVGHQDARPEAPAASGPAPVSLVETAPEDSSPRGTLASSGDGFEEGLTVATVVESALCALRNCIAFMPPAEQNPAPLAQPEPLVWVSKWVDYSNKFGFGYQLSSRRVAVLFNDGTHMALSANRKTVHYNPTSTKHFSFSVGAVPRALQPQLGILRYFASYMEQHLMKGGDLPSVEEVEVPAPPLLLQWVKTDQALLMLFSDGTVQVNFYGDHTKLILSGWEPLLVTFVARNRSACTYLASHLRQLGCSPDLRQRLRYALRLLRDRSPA", "experiment": "Binding affinity to wild-type human partial length PLK3 (A42 to L334 residues) expressed in mammalian expression system assessed as residual binding level at 1 uM by Kinomescan method relative to control", "in_short": "(§4)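 KINOMEscan competition binding against a panel of 468 purified kinases/mutants, compound tested at 1 μM; readout is relative binding activity versus control.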"}, "[17]": {"target": "Receptor-interacting serine/threonine-protein kinase 1 (Homo sapiens) (UniProt Q13546)", "sequence (Q13546 whole entry, the tested form may be a part)": "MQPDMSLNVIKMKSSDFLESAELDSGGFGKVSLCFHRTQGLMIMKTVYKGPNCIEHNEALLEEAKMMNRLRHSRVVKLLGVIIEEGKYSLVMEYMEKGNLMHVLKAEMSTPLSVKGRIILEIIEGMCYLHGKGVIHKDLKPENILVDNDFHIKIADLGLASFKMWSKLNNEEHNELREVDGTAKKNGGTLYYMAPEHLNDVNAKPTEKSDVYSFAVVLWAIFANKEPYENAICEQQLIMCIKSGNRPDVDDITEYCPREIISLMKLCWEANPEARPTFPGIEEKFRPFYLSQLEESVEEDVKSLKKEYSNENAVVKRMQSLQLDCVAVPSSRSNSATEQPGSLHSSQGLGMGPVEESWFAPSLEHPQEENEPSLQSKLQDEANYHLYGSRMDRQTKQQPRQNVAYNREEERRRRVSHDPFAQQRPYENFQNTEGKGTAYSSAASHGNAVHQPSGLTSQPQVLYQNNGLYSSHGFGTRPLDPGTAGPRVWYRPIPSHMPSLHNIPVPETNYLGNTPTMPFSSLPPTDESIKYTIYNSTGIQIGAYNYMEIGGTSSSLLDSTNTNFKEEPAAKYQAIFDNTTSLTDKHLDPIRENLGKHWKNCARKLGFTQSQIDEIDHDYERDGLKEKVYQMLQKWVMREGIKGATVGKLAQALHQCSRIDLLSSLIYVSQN", "experiment": "Binding affinity to wild-type human partial length RIPK1 (M1 to K305 residues) expressed in bacterial expression system assessed as residual binding level at 1 uM by Kinomescan method relative to control", "in_short": "as §4"}, "[18]": {"target": "Ribosomal protein S6 kinase alpha-1 (Homo sapiens) (UniProt Q15418)", "sequence (Q15418 whole entry, the tested form may be a part)": "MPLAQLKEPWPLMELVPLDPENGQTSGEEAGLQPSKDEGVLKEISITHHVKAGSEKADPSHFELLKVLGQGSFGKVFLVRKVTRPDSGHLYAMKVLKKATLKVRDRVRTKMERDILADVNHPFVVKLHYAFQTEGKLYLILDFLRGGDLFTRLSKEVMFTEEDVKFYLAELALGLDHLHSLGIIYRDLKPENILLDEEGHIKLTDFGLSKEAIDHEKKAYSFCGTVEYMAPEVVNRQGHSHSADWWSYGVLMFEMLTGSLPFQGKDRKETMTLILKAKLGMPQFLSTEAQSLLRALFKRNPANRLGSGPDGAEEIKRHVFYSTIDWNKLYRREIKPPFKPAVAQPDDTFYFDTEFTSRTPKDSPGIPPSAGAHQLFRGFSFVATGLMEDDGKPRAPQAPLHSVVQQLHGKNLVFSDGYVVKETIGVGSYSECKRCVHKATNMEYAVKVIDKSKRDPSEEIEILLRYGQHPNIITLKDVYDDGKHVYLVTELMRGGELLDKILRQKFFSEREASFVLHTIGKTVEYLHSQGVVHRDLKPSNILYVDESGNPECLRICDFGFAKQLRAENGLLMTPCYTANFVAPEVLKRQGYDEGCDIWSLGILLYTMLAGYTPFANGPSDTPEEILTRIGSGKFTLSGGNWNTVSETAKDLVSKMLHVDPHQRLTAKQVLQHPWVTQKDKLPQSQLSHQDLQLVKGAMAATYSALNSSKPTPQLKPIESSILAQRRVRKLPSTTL", "experiment": "Binding affinity to wild-type human partial length N-terminal RSK1 Kinase domain 1 (M1 to E388 residues) expressed in bacterial expression system assessed as residual binding level at 1 uM by Kinomescan method relative to control"}, "[19]": {"target": "Wee1-like protein kinase 2 (Homo sapiens) (UniProt P0C1S8)", "sequence (P0C1S8 whole entry, looked up, the tested form may be a part)": "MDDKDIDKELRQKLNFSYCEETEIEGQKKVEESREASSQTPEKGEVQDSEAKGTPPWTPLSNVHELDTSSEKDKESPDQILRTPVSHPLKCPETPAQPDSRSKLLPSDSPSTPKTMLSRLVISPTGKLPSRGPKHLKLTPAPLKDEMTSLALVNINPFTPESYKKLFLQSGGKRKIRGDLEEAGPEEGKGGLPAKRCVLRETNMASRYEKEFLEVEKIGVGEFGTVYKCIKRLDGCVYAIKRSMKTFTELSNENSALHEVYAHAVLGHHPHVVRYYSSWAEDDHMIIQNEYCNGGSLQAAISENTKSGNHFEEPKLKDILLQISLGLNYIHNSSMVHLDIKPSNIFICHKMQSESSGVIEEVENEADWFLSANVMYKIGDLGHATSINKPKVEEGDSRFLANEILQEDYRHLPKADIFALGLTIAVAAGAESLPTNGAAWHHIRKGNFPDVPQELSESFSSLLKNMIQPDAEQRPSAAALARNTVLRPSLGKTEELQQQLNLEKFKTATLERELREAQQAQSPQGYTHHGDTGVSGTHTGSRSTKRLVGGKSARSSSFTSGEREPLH", "experiment": "Binding affinity to wild-type human partial length WEE2 (M204 to K492 residues) expressed in bacterial expression system assessed as residual binding level at 1 uM by Kinomescan method relative to control"}, "[20]": {"target": "T1, Platelet-derived growth factor receptor alpha (Homo sapiens, UniProt P16234)", "T1 sequence (P16234 whole entry)": "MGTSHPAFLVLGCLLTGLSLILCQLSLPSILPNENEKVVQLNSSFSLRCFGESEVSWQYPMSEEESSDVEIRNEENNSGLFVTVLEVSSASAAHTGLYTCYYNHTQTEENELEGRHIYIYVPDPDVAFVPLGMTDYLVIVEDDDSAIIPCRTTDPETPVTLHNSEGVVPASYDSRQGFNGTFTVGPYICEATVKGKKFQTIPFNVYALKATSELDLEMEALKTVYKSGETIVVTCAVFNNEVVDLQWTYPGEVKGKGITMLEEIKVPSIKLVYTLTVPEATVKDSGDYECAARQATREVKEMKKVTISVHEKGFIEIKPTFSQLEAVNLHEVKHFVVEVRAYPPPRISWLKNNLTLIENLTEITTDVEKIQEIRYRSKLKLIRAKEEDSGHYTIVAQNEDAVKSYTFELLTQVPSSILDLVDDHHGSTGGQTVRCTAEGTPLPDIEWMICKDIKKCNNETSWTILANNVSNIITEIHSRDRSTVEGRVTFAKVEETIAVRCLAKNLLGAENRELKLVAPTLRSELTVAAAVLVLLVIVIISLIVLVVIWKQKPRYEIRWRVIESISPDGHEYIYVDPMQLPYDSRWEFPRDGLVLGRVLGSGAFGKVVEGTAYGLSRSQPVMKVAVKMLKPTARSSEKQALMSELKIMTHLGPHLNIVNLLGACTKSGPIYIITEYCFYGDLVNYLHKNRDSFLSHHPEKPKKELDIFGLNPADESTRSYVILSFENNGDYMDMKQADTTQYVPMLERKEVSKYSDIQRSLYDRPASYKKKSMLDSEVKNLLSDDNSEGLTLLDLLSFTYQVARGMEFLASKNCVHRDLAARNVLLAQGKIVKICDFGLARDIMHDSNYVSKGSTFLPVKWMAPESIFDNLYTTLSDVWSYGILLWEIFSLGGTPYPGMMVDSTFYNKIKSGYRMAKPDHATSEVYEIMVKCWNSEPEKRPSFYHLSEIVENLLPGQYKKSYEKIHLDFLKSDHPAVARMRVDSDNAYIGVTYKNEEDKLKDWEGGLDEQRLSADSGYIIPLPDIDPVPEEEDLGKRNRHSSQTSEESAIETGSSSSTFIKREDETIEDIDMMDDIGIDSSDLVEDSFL", "experiment": "Inhibition of PDGFRalpha autophosphorylation at Y849 residue in human EOL-1 cells up to 300 nM after 2 hrs by Western blot analysis", "assay_type": "cell-based"}, "[21]": {"target": "T1, Platelet-derived growth factor receptor alpha", "experiment": "Inhibition of PDGF-induced PDGFRalpha autophosphorylation at Y754 residue in human NCI-H1703 cells after 2 hrs in presence of PDGF-AA by Western blot analysis", "assay_type": "cell-based"}, "EOL1": {"test_system": "EOL1", "experiment": "Induction of apoptosis in human EOL-1 cells assessed as cleaved caspase3 expression level at 3 to 100 nM after 24 hrs by Western blot analysis", "assay_type": "functional, cell-based", "in_short": "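Cells exposed to compound or DMSO for the stated periods, then lysed and immunoblotted for PARP and caspase-3 cleavage, with β-actin as loading control. NCI-H1703 stimulation used PDGF AA at 100 ng/mL.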"}}, "note": "The source made the active and inactive calls. The rule behind the calls is not given here.", "data": [{"compound": "Cc1ccc(NC(=O)c2ccc(CN(CCN(C)C)C(=O)c3cccnc3)cc2)cc1Nc1nccc(-c2cccnc2)n1", "values": [{"measurement": "Activity", "setting": "[1]", "value": 89, "unit": "%"}, {"measurement": "Activity", "setting": "[2]", "value": 93, "unit": "%"}, {"measurement": "Activity", "setting": "[3]", "value": 81, "unit": "%"}, {"measurement": "Activity", "setting": "[4]", "value": 92, "unit": "%"}, {"measurement": "Activity", "setting": "[5]", "value": 100, "unit": "%"}, {"measurement": "Activity", "setting": "[6]", "value": 88, "unit": "%"}, {"measurement": "Activity", "setting": "[7]", "value": 85, "unit": "%"}, {"measurement": "Activity", "setting": "[8]", "value": 100, "unit": "%"}, {"measurement": "Activity", "setting": "[9]", "value": 85, "unit": "%"}, {"measurement": "Activity", "setting": "[10]", "value": 100, "unit": "%"}, {"measurement": "Activity", "setting": "[11]", "value": 100, "unit": "%"}, {"measurement": "Activity", "setting": "[12]", "value": 76, "unit": "%"}, {"measurement": "Activity", "setting": "[13]", "value": 99, "unit": "%"}, {"measurement": "Activity", "setting": "[14]", "value": 88, "unit": "%"}, {"measurement": "Activity", "setting": "[15]", "value": 86, "unit": "%"}, {"measurement": "Activity", "setting": "[16]", "value": 79, "unit": "%"}, {"measurement": "Activity", "setting": "[17]", "value": 89, "unit": "%"}, {"measurement": "Activity", "setting": "[18]", "value": 99, "unit": "%"}, {"measurement": "Activity", "setting": "[19]", "value": 96, "unit": "%"}, {"measurement": "inhibition", "setting": "[20]", "value": "Active"}, {"measurement": "inhibition", "setting": "[21]", "value": "Dose-dependent effect"}, {"measurement": "Activity", "setting": "EOL1", "value": "Active"}]}]}
